Test [1] in a line: Her2 expression decrease, cell viability multiplex – SKBR3 breast tumor cells, AlphaScreen, ATP viability, primary screen (AID 461;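 active means Her2 level under about 52% in both replicate screens, with viability over 70% of control, limit read from the data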;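 on Her2 level: lower value means less Her2 protein in the cells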;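 on viability: percent of carrier control wells set as 100% viability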). Conditions: SKBR3 Her2 protein level, 18-24 h, measured here: SKBR3 viability, ATP luminescence, at 10 µM. On the technique in general: Alpha assays give light when donor and acceptor beads are brought close together.
Test [2] has as its target Receptor tyrosine-protein kinase erbB-2 (Homo sapiens) (UniProt P04626). The description is as above. The settings on record: 18-24 h, at 10 µM, stronger effect = lower value.
Test [3] is described as follows: reduced viability of SK-BR-3 breast cancer cells – cell-based, 24 h, human, pilot screen (AID 572).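 Further: compound exposure lasted between 18 and 24 h rather than exactly 24 h; 100% = carrier-treated control wells.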 The settings on record: SK-BR-3 viability, CellTiter-Glo luminescence, at 10 µM, stronger effect = lower value. In general terms: Cellular ATP, detected with luciferase, serves as a proxy for viable cell number.
Test [4] is described as follows: HUVEC growth inhibition – cell-based, human, primary screen (AID 575;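 active means viability at or below 30% in both replicate assays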;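 further: 100% = median of untreated cell wells with 0.1% DMSO on each plate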). The settings on record: HUVEC proliferation, CellTiter-Glo luminescence, 72 h; at 10 µM; stronger effect = lower value. Summed up:
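Timing: 72 h treatment at 37 °C; material: HUVEC primary cells; technique: CellTiter-Glo luminescence measuring cellular ATP; controls: vehicle and MePR control wells; measure: percent of median DMSO-control luminescence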

Test [5] is described as follows: H69AR cell proliferation blockers – human, duplicate replicates, primary screen (AID 580;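 active means viability at or under a set limit in both replicates, limit being median viability minus 3 SD, cut at about 48% in these data, passing the limit was not always enough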;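 further: 100% = mean luminescence of untreated wells and 0% = no signal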). Conditions: H69AR lung tumor cells viability, ATP luminescence, 72 h; at 10 µM; stronger effect = lower value.
The nature of test [6]: MRP1 drug-resistance reversers in H69AR cells – cell-based, doxorubicin co-treatment, pilot screen (AID 601;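 active means viability loss from added drug above about 55%, and viability with drug at most 40%, in both replicates, limit read from the data, passing the limit was not always enough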). The settings on record: CellTiter-Glo, 72 h, at 10 µM; for differential viability (reversal): stronger effect = higher value.
Test [7] is described as follows: yeast transport mutant growth inhibition pilot in 384-well plates, post-Golgi transport modulator project (AID 636; in the data active means inhibition above about 31%). The settings on record: absorbance 615 nm, about 18 h, stronger effect = higher value.
Test [8] is described as follows: growth suppression of yeast trafficking mutant, preliminary HTS, modulators of trafficking downstream of Golgi apparatus project, 1536-format plate, OD 615 nm (AID 637; in the data active means inhibition above about 30%). The settings on record: yeast transport mutant growth, absorbance 615 nm, 18 h; stronger effect = higher value.
Where [9] appears, read: H69AR cells + 2 uM doxorubicin, measured here: viability with 2 uM doxorubicin, stronger effect = lower value.
Where [10] appears, read: H69AR cells, compound alone cytotoxicity.

As a reminder, the viability is a read-out of living cells in per cent, often relative to untreated cells. In general, inhibition refers to the relative decrease from the control value, in per cent.

Calls of active or inactive are those of the source.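 How the source made its calls, unless noted: active means viability at or below 10% of carrier control in both of two separate runs; inconclusive means viability at or below 10% in only one of the two runs; inactive means the rest.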

Sequence of Receptor tyrosine-protein kinase erbB-2 (Homo sapiens) (P04626 whole entry, looked up): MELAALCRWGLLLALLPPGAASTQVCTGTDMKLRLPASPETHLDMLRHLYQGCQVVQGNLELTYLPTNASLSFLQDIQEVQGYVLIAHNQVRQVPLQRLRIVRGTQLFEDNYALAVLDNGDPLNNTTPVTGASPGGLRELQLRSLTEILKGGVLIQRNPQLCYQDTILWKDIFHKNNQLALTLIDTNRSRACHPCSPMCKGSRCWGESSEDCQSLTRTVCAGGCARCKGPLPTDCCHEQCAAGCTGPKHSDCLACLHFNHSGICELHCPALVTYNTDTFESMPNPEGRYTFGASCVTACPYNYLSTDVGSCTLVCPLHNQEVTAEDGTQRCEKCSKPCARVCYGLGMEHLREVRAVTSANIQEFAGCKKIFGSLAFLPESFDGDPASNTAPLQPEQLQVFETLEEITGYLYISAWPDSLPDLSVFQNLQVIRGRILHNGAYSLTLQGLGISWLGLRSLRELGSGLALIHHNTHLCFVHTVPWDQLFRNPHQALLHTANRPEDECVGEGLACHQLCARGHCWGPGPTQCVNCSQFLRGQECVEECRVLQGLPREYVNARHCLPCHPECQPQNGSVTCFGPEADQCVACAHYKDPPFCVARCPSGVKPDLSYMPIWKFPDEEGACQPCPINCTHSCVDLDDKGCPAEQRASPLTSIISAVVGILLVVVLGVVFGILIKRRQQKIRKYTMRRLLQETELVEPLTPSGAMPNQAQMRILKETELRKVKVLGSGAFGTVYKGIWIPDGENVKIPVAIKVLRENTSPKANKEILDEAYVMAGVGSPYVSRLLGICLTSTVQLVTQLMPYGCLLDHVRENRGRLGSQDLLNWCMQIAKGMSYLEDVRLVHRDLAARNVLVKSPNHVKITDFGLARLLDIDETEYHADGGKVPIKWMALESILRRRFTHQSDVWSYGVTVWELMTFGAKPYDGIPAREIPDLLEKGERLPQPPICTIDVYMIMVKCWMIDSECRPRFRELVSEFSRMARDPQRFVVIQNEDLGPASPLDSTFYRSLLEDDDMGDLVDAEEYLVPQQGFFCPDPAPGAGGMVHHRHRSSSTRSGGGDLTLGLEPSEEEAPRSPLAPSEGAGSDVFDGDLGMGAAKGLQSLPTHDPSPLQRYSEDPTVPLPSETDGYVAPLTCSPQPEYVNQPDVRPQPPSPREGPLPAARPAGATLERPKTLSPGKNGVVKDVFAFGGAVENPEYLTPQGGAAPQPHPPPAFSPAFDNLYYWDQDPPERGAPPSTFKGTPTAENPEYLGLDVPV

For the compound `C=CCn1cc(C(=O)NCCOC)c(=O)c2cc(S(=O)(=O)N(CC)CC)ccc21`, the viability is 98.5% in test [1]; 98.5% (inactive) in test [3]; 86.6% (inactive) in test [4]; 83.1% (inactive) in test [5]; 92.4% in test [6] (setting [9]); 83.1% in test [6] (setting [10]). In addition, the Her2 level in test [2] was 93.5% (inactive). Also, the differential viability (reversal) in test [6] (H69AR cells + 2 uM doxorubicin) is -9.34% (inactive). Besides, the inhibition is -5.13% (inactive) in test [7] and -2.73% (inactive) in test [8].
With `CCOC(=O)N1CCN(C(=O)C2c3cc(OC)c(OC)cc3C(=O)N3CCc4ccccc4C23)CC1` (stereo not given), the viability in test [1] is 116%; in test [3] it was 116% (inactive); in test [4], 102% (inactive); in test [5], 95.7% (inactive); in test [6] (setting [9]), 96.4%; in test [6] (setting [10]), 95.7%. For the same compound, in test [2], the Her2 level was 97% (inactive). Further, the differential viability (reversal) in test [6] (H69AR cells + 2 uM doxorubicin) is -0.775% (inactive). The inhibition was -6.4% (inactive) in test [7] and 0.49% (inactive) in test [8].
As to `COc1ccc(Oc2nc(Oc3ccc(OC)cc3)nc(Oc3ccc(OC)cc3)n2)cc1`, the viability was 104% in test [1]; 104% (inactive) in test [3]; 95.6% (inactive) in test [4]; 94.6% (inactive) in test [5]; 87.7% in test [6] (setting [9]); 94.6% in test [6] (setting [10]). The Her2 level in test [2] was 102% (inactive). Also, in test [6] (H69AR cells + 2 uM doxorubicin), the differential viability (reversal) is 6.92% (inactive). Further, the figures for the inhibition in test [7] and in test [8] were -0.93% (inactive) and -5.81% (inactive), respectively.
In the case of `COCCN1C(=O)c2oc3c(C)cc(C)cc3c(=O)c2C1c1cccc(O)c1` (stereo not given), the viability in test [1] is 101%; in test [3], 101% (inactive); in test [4] it was 102% (inactive); in test [5], 88.1% (inactive); in test [6] (setting [9]) it was 90.9%; in test [6] (setting [10]), 88.1%. Further, the Her2 level in test [2] is 89.5% (inactive). Further, the differential viability (reversal) in test [6] (H69AR cells + 2 uM doxorubicin) was -2.81% (inactive). Also, the inhibition is -5.26% (inactive) in test [7] and -3.23% (inactive) in test [8].
Turning to `COC(=O)c1sc2ccccc2c1NC(=O)c1cccs1`, the viability in test [1] is 97.5%; in test [3], 97.5% (inactive); in test [4], 82.1% (inactive); in test [5] it was 82.1% (inactive); in test [6] (setting [9]), 99.3%; in test [6] (setting [10]), 82.1%. Moreover, the Her2 level in test [2] was 99.5% (inactive). Besides, the differential viability (reversal) in test [6] (H69AR cells + 2 uM doxorubicin) is -17.2% (inactive). Moreover, the inhibition in test [7] was -2.08% (inactive); in test [8], -5.87% (inactive).
Turning to `COc1cc(Br)cc(CN2CCN(C/C=C/c3ccccc3)CC2)c1O`, the viability was 81% in test [1]; 81% (inactive) in test [3]; 79.5% (inactive) in test [4]; 93.2% (inactive) in test [5]; 86% in test [6] (setting [9]); 93.2% in test [6] (setting [10]). In test [2], the Her2 level was 93.5% (inactive). Further, in test [6] (H69AR cells + 2 uM doxorubicin), the differential viability (reversal) is 7.21% (inactive). Moreover, the inhibition in test [7] was 0.93% (inactive); in test [8], 11.3% (inactive).
Take `CCOC(=O)C1=C(C)Nc2nnnn2C1c1c[nH]c2ccccc12` (stereo not given): the viability in test [1] was 110%; in test [3], 110% (inactive); in test [4] it was 77.3% (inactive); in test [5] it was 104% (inactive); in test [6] (setting [9]), 95.8%; in test [6] (setting [10]) it was 104%. Besides, the Her2 level in test [2] was 94% (inactive). For the same compound, in test [6] (H69AR cells + 2 uM doxorubicin), the differential viability (reversal) was 7.95% (inactive). The inhibition in test [7] was -2.93% (inactive); in test [8] it was 15.6% (inactive).
For the compound `O=C(NCc1cccnc1)C1CCCN(S(=O)(=O)c2ccc(Cl)cc2)C1` (stereo not given), the viability in test [1] was 102%; in test [3], 102% (inactive); in test [4] it was 77.1% (inactive); in test [5], 86.9% (inactive); in test [6] (setting [9]), 84.9%; in test [6] (setting [10]), 86.9%. Moreover, the Her2 level in test [2] was 96% (inactive). Moreover, the differential viability (reversal) in test [6] (H69AR cells + 2 uM doxorubicin) is 1.95% (inactive). Moreover, the figures for the inhibition in test [7] and in test [8] were -2.57% (inactive) and -1.75% (inactive), respectively.
`COc1ccccc1CN1C(=O)CCC1(C)C(=O)NC1CCCCCC1` (stereo not given): the viability in test [1] was 83%; in test [3], 83% (inactive); in test [4] it was 101% (inactive); in test [5], 98.1% (inactive); in test [6] (setting [9]), 95.2%; in test [6] (setting [10]), 98.1%. For the same compound, the Her2 level in test [2] was 99% (inactive). For the same compound, in test [6] (H69AR cells + 2 uM doxorubicin), the differential viability (reversal) was 2.86% (inactive). The inhibition was -2.13% (inactive) in test [7] and 2.62% (inactive) in test [8].
`CCn1c(C)cc(=S)c2ccccc21`: the viability in test [1] is 114%; in test [3], 114% (inactive); in test [4] it was 98.6% (inactive); in test [5], 91.2% (inactive); in test [6] (setting [9]), 87.3%; in test [6] (setting [10]) it was 91.2%. In addition, in test [2], the Her2 level is 99.5% (inactive). Further, in test [6] (H69AR cells + 2 uM doxorubicin), the differential viability (reversal) was 3.92% (inactive). Further, the values for the inhibition in test [7] and in test [8] were 1.22% (inactive) and -3.65% (inactive), respectively.
For the compound `O=C(O)CCc1ccc(-c2cccs2)n1CCC(=O)O`, the viability in test [1] was 108%; in test [3], 108% (inactive); in test [4], 107% (inactive); in test [5], 85.8% (inactive); in test [6] (setting [9]), 84.6%; in test [6] (setting [10]), 85.8%. The Her2 level in test [2] was 86.5% (inactive). Further, in test [6] (H69AR cells + 2 uM doxorubicin), the differential viability (reversal) is 1.25% (inactive). Also, the inhibition is -2.24% (inactive) in test [7] and -1.64% (inactive) in test [8].
As to `CN1CCN(C(=O)CCC(=O)c2ccc(F)cc2)CC1`, the viability was 114% in test [1]; 114% (inactive) in test [3]; 96.4% (inactive) in test [4]; 94.8% (inactive) in test [5]; 87.2% in test [6] (setting [9]); 94.8% in test [6] (setting [10]). Moreover, the Her2 level in test [2] was 79.5% (inactive). Moreover, the differential viability (reversal) in test [6] (H69AR cells + 2 uM doxorubicin) was 7.6% (inactive). The inhibition is -8.53% (inactive) in test [7] and -3.77% (inactive) in test [8].
As for `Cc1cccc(N2C(=O)CC(N3CCN(C(=O)c4ccccc4)CC3)C2=O)c1` (stereo not given), the viability is 114% in test [1]; 114% (inactive) in test [3]; 90.8% (inactive) in test [4]; 96.3% (inactive) in test [5]; 83.6% in test [6] (setting [9]); 96.3% in test [6] (setting [10]). Also, the Her2 level in test [2] was 104% (inactive). In addition, the differential viability (reversal) in test [6] (H69AR cells + 2 uM doxorubicin) is 12.7% (inactive). The inhibition in test [7] was -5.32% (inactive); in test [8], 2.13% (inactive).
For the compound `COc1ccc2c(c1)Sc1ccccc1N2CCN(C)C`, the viability in test [1] is 88.5%; in test [3] it was 88.5% (inactive); in test [4], 59.1% (inactive); in test [5] it was 68.8% (inactive); in test [6] (setting [9]) it was 72.3%; in test [6] (setting [10]) it was 68.8%. For the same compound, in test [2], the Her2 level was 86.5% (inactive). Also, the differential viability (reversal) in test [6] (H69AR cells + 2 uM doxorubicin) is -3.43% (inactive). The inhibition is -5.39% (inactive) in test [7] and -6.29% (inactive) in test [8].

Values taken from PubChem BioAssay.
